ChEMBL document CHEMBL4706684, “Discovering High Potent Hsp90 Inhibitors as Antinasopharyngeal Carcinoma Agents through Fragment Assembling Approach” (J Med Chem, 2021)
Active and inactive are the calls of the source. The rule behind the calls is not given here.

What was measured:
CNE-2 [1] = experiment: Cytotoxicity in human CNE-2 cells assessed as reduction in cell viability incubated for 48 hrs by MTT assay; assay type: cell-based; details: CNE-2, 48 h
Procedure, shortened: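 Cells were seeded at 3 × 10³ cells per well and grown for 24 h at 37 °C in 5% CO₂. CNE2 was grown in RPMI 1640 and HeLa and HepG2 in DMEM, each with 10% FBS and 1% penicillin/streptomycin. Cells were exposed to 0−20 μM inhibitor for 48 h, with a DMSO solvent control. MTT (0.5 mg/mL) was then added for 3 h.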

CNE-2 [2] = experiment: Antitumor activity against human CNE-2 cells xenografted in nu/nu mouse assessed as induction of tumor size shrinkage at 1 mg/kg, po for 32 days; assay type: functional, organism-based; details: time 32.0 day
[3] = target: Heat shock protein HSP 90-beta (Homo sapiens, UniProt P08238); experiment: Inhibition of HSP90-beta (unknown origin) expressed in Escherichia coli BL21 assessed as reduction in ATPase activity in presence of PEP, NADH and ATP by pyruvate kinase/lactic dehydrogenase based coupled enzyme assay
Chain of Heat shock protein HSP 90-beta (P08238 whole entry): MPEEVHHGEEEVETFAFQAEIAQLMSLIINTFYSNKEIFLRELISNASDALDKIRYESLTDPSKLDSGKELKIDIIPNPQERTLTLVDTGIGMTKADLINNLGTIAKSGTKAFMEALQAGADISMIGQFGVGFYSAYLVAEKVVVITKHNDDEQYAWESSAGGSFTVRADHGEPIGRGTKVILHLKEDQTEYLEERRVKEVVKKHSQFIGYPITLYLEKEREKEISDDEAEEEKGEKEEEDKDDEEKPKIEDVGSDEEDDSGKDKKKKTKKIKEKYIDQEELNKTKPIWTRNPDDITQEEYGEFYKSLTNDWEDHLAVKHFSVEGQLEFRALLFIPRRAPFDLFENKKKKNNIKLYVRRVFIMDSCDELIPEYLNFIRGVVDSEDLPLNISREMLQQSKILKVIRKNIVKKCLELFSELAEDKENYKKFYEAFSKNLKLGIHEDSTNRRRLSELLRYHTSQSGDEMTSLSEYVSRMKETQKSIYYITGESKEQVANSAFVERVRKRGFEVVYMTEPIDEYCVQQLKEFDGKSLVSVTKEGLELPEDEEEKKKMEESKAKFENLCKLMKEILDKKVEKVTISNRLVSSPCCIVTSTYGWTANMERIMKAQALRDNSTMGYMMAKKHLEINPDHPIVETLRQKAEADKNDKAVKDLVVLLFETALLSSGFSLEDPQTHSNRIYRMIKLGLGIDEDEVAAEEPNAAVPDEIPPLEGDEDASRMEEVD

[4] = target: T1, Heat shock protein HSP 90-alpha (Homo sapiens, UniProt P07900); experiment: Inhibition of HSP90-alpha in human CNE-2 cells assessed as reduction in PKB protein levels at 20 to 500 nM incubated for 24 hrs by immunoblot analysis; assay type: cell-based; details: dose 20-500 nM
Procedure, shortened: (§1)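 CNE2 cells (RPMI 1640, 10% FBS, 37 °C, 5% CO₂) were incubated with inhibitor for 24 h, then lysed in RIPA buffer on ice for 30 min. Lysates were run on 8–12% SDS-PAGE and transferred to PVDF. Membranes were blocked with 5% milk and probed with primary antibodies overnight, then HRP secondaries. Detection was by chemiluminescence with actin as loading control.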

CNE-2 [5] = experiment: Induction of apoptosis in human CNE-2 cells assessed as early apoptosis cells level at 70 nM incubated for 12 hrs by Annexin-V/FITC staining based FACS analysis (reference value: 3.1%); assay type: cell-based; details: cne-2, 12 h, 0.07 µM
CNE-2 [6] = experiment: Induction of apoptosis in human CNE-2 cells assessed as early apoptosis cells level at 20 nM incubated for 12 hrs by Annexin-V/FITC staining based FACS analysis (reference value: 1.45%); assay type: cell-based; details: cne-2, 12 h, 0.02 µM
[7] = target: T1, Heat shock protein HSP 90-alpha; experiment: Inhibition of HSP90-alpha in human CNE-2 cells assessed as reduction in PKB protein levels at 70 nM incubated for 24 hrs in presence of HSP90-alpha siRNA by immunoblot analysis; assay type: cell-based
Procedure, shortened: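 CNE2 cells were transiently transfected with Hsp90 siRNA (siHsp90-1 or siHsp90-2) at 150 nM final using Lipofectamine 2000. They were then incubated with inhibitor for 24 h and immunoblotted: RIPA lysis, 8–12% SDS-PAGE, PVDF, overnight primary antibodies, HRP secondaries, chemiluminescence, actin as loading control.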

CNE-2 [8] = experiment: Induction of apoptosis in human CNE-2 cells assessed as late apoptosis cells level at 500 nM incubated for 12 hrs by Annexin-V/FITC staining based FACS analysis (reference value: 1.45%); assay type: cell-based; details: cne-2, 12 h, 0.5 µM
CNE-2 [9] = experiment: Induction of apoptosis in human CNE-2 cells assessed as early apoptosis cells level at 100 nM incubated for 12 hrs by Annexin-V/FITC staining based FACS analysis (reference value: 1.45%); assay type: cell-based; details: cne-2, 12 h, 0.1 µM
CNE-2 [10] = experiment: Induction of apoptosis in human CNE-2 cells overexpressing HSP90 assessed as necrosis cells level at 70 nM incubated for 12 hrs by Annexin-V/FITC staining based FACS analysis (reference value: 1.49%); assay type: cell-based; details: cne-2, 12 h, 0.07 µM
CNE-2 [11] = experiment: Induction of apoptosis in human CNE-2 cells assessed as necrosis cells level at 200 nM incubated for 12 hrs by Annexin-V/FITC staining based FACS analysis (reference value: 1.45%); assay type: cell-based; details: cne-2, 12 h, 0.2 µM
CNE-2 [12] = experiment: Induction of apoptosis in human CNE-2 cells assessed as Bcl-XL degradation at 70 nM incubated for 24 hrs in presence of HSP90-beta siRNA by immunoblot analysis; assay type: functional, cell-based
HEK-293T = experiment: Cytotoxicity in HEK293T cells assessed as reduction in cell viability up to 20 uM incubated for 48 hrs by MTT assay; assay type: cell-based; details: human
CNE-2 [13] = experiment: Induction of apoptosis in human CNE-2 cells assessed as Bcl-XL degradation at 20 to 500 nM incubated for 24 hrs by immunoblot analysis; assay type: functional, cell-based; details: dose 20-500 nM; procedure, shortened: as §1
CNE-2 [14] = experiment: Antitumor activity against human CNE-2 cells xenografted in nu/nu mouse assessed as induction of tumor size shrinkage at 1 mg/kg, ip for 32 days; assay type: functional, organism-based; details: time 32.0 day
[15] = Half life in Kunming mouse at 2 mg/kg, iv measured up to 6 hrs by HPLC analysis; assay type: ADME, organism-based; details: in vivo
Procedure, shortened: (§2)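 Male Kunming mice, 9–11 weeks old, about 23 g, four per group, were given a single 2 mg/kg dose intravenously or orally. Blood was sampled at 0, 10, 15, 30 min and 1, 2, 4, 6 h. For each sample, 40 μL plasma was deproteinized with 200 μL acetonitrile and centrifuged 10 min at 12 000 rpm before analysis.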

[16] = target: T1, Heat shock protein HSP 90-alpha; experiment: Potency index, ratio of IC50 for 17-AAG to IC50 for inhibition of HSP90-alpha (unknown origin) expressed in Escherichia coli BL21 assessed as reduction in ATPase activity in presence of PEP, NADH and ATP by pyruvate kinase/lactic dehydrogenase based coupled enzyme assay
Procedure, shortened: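 The reaction was started with 2 μM Hsp90 at 37 °C and followed as the decrease in absorbance at 340 nm. Compounds were added to the reaction mixture, with 17-AAG as reference.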

[17] = target: T1, Heat shock protein HSP 90-alpha; experiment: Inhibition of HSP90-alpha in human CNE-2 cells assessed as reduction in PKB protein levels at 70 nM incubated for 24 hrs in presence of HSP90-beta siRNA by immunoblot analysis; assay type: cell-based
CNE-2 [18] = experiment: Induction of apoptosis in human CNE-2 cells assessed as viable cells level at 70 nM incubated for 12 hrs by Annexin-V/FITC staining based FACS analysis (reference value: 93.2%); assay type: cell-based; details: read-out: Activity
Procedure, shortened: (§3)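 CNE2 cells (RPMI 1640 with 10% FBS) were seeded at 5 × 10⁴ cells per well. After 24 h they were treated with compound in 0.05% DMSO for 12 h. Cells were then washed twice with PBS, pelleted, and stained in binding buffer with Annexin V-FITC and PI for flow cytometry.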

[19] = Oral bioavailability in Kunming mouse at 2 mg/kg measured up to 6 hrs by HPLC analysis; assay type: ADME, organism-based; details: in vivo; procedure, shortened: as §2
CNE-2 [20] = experiment: Induction of apoptosis in human CNE-2 cells assessed as viable cells level at 50 nM incubated for 12 hrs by Annexin-V/FITC staining based FACS analysis (reference value: 96.7%); assay type: cell-based; details: read-out: Activity; procedure, shortened: as §3
CNE-2 [21] = experiment: Induction of apoptosis in human CNE-2 cells overexpressing HSP90 assessed as viable cells level at 70 nM incubated for 12 hrs by Annexin-V/FITC staining based FACS analysis (reference value: 93.2%); assay type: cell-based; details: read-out: Activity
CNE2 (Homo sapiens) = experiment: Induction of apoptosis in human CNE2 cells at 70 nM incubated for 12 hrs in presence of HSP90-alpha siRNA by Annexin-V/FITC staining based FACS analysis; details: cne2, 12 h, 0.07 µM

With `CC(C)(C)c1ccc(Cn2cc(-c3cc(O)c(O)c(O)c3)nn2)cc1` the IC50 (CNE-2 [1]) was 40 nM, the Activity (CNE-2 [2]) was “Active” and the IC50 [3] was 180 nM. The inhibition [4] was “Active”, the Activity (CNE-2 [5]) was 13.7% and the Activity (CNE-2 [6]) was 4.08%. The inhibition [7] was “inactive”, the Activity (CNE-2 [8]) was 33.4% and the Activity (CNE-2 [9]) was 6.22%. For the same compound, the Activity (CNE-2 [10]) was 0.64%, the Activity (CNE-2 [11]) was 0.3% and the Activity (CNE-2 [12]) was “inactive”. For the same compound, the Activity (HEK-293T) was “Non-Toxic”, the Activity (CNE-2 [13]) was “Active” and the Activity (CNE-2 [14]) was “Active”. The half-life [15] was 1.1 h, the Ratio IC50 [16] was 5 and the inhibition [17] was “inactive”. It also gave a viability at 0.07 µM (CNE-2 [18]) of 75%, a bioavailability [19] of 12% and a viability at 0.05 µM (CNE-2 [20]) of 77.2%. For the same compound, the viability at 0.07 µM (CNE-2 [21]) was 94% and the Activity (CNE2 (Homo sapiens)) was “Non-Toxic”.
